Reference: publication PMC6217654 (ACS Omega, 2018)

Key:
[1] = system: rats with Ara-C-induced cerebellar damage; test: Ara-C-induced cerebellar ataxia in rats, open field fall index; assay type: in vivo, rat; conditions: 79 10 and 30 mg/kg p.o. once daily for 7 days, vs control
[2] = PK of TRH and 79 after oral administration to fasted conscious rats; assay type: in vivo, rat
How it was run: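 Male Wistar rats (10–11 weeks, 230–274 g, n ≥ 4), fasted from the evening before dosing to the 12 h sample. Jugular cannula placed under isoflurane 2–3 days before. Single p.o. dose of 40 mg/4 mL/kg in saline. Heparinized blood (~0.3 mL) drawn via cannula; plasma deproteinized with methanol; HPLC with UV absorbance detection. Cmax, Tmax, AUC0–8h given as mean ± SD.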

[3] = system: CYP1A2, CYP2A6, CYP2B6, CYP2C9, CYP2C19, CYP2D6, CYP2E1, CYP3A4/5, CYP4A11; test: Direct CYP inhibition, 10 CYP enzymes; assay type: in vitro ADME; conditions: human
[4] = system: CYP1A2, CYP2A6, CYP2B6, CYP2C8, CYP2C9, CYP2C19, CYP2D6, CYP2E1, CYP3A4/5, CYP4A11; test: Direct CYP inhibition, 10 CYP enzymes; assay type: in vitro ADME; conditions: human
[5] = system: reserpine-induced hypothermia mice; test: Antagonistic effect on reserpine-induced hypothermia in mice; assay type: in vivo; conditions: p.o.
How it was run: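 Male ddY mice (bought at 6 weeks, 1-week quarantine, ~25 °C). Reserpine 3 mg/kg s.c.; mice with rectal temperature ≤30 °C about 18 h later were used. Test compound in saline p.o. at 5 μmol/kg, TRH at 50 μmol/kg, saline controls. Rectal temperature by thermistor before and up to 7 h post-dose. Trapezoidal AUC0–7h, with saline AUC subtracted. Mean ± SD, ≥3 animals.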

rats = test: Acute lethal dose, single oral administration in rats; assay type: in vivo, rat
[6] = Stability in rat plasma, cerebrum and cerebellum homogenate at 37 °C; assay type: in vitro ADME; conditions: for compound remaining, cerebellum: rat cerebellum homogenate; for compound remaining, cerebrum: rat cerebrum homogenate; for compound remaining, plasma: rat plasma
human TRH-R = conditions: read-out: Ki for human TRH-R; in vitro binding, reported previously; cited from earlier work
CYP2C8 = biological target: T1, CYP2C8 (Homo sapiens, UniProt P10632); test: Direct CYP inhibition, CYP2C8; assay type: in vitro ADME
T1 sequence (P10632 1-490): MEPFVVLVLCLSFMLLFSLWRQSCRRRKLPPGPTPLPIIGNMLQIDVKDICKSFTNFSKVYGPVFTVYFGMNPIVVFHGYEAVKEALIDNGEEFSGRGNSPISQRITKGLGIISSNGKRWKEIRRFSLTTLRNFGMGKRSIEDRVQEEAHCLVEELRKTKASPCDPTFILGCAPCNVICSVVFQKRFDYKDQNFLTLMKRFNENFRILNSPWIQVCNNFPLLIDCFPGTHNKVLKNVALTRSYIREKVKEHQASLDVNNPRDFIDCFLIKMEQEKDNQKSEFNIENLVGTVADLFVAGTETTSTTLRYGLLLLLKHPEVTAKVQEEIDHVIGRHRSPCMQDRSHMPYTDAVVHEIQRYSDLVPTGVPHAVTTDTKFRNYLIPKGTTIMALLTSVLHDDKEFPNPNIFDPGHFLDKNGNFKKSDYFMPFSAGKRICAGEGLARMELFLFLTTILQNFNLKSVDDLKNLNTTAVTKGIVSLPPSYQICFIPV

plasma TSH level = test: TSH releasing activity after oral administration in rats; assay type: in vivo; conditions: rat
How it was run: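 Male Sprague-Dawley rats (258–320 g, n ≥ 4, fed), dosed p.o. at 0.1 or 1 mg/2 mL/kg in water. Blood taken by decapitation at scheduled times, clotted 30 min at 25 °C, centrifuged for serum. TSH measured by [125I] rat TSH assay kit with magnetic separation. Mean ± SD.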

[7] = male, Wistar, rat, plasma, po, 40 mg/kg

C[C@@H]1OC(=O)N[C@@H]1C(=O)N[C@@H](Cc1cscn1)C(=O)N1CCC[C@H]1C [Compound 79, 1-{N-[(4S,5S)-(5-Methyl-2-oxooxazolidine-4-yl)carbonyl]-3-(thiazol-4-yl)-L-alanyl}-(2R)-2-methylpyrrolidine trihydrate]
fall index [1]: significant decrease
Cmax and AUC0–8h relative to TRH ([2]; fasted rats, p.o. 40 mg/kg): over 12 times
AUC(0-t) [2, 7]: 817 ± 349 ng·h/mL
Cmax [2, 7]: 636 ± 232 ng/mL
Tmax [2, 7]: 15 min
inhibition at 300 μM [3]: ≤ 10%
inhibition at 300 μM [4]: ≤ 50%
rectal temperature compared with saline levels ([5]; 79 5 μmol/kg from 2 to 7 h, TRH 50 μmol/kg from 0 to 7 h): > 2.5 °C
rectal temperature ΔAUC0–7h = AUC0–7h(compounds) – AUC0–7h(saline) ([5]; reserpine-induced hypothermia mice, TRH 50 μmol/kg, 79 5 μmol/kg): 28.0 ± 4.3 °C·h
rectal temperature AUC0–7h ([5]; reserpine-induced hypothermia mice, TRH 50 μmol/kg, 79 5 μmol/kg, mean ± SD): 233.4 ± 4.3 °C·h
acute lethal dose (rats): over 2000 mg/kg
compound remaining, cerebellum ([6]; 15 min): 100 ± 0.0%
compound remaining, cerebellum ([6]; 30 min): 99.9 ± 0.0%
compound remaining, cerebellum ([6]; 60 min): 99.7 ± 0.0%
compound remaining, cerebellum ([6]; 120 min): 99.6 ± 0.1%
compound remaining, cerebellum ([6]; 180 min): 99.5 ± 0.1%
compound remaining, cerebrum ([6]; 15 min): 100.2 ± 0.2%
compound remaining, cerebrum ([6]; 30 min): 100.2 ± 0.1%
compound remaining, cerebrum ([6]; 60 min): 100.3 ± 0.1%
compound remaining, cerebrum ([6]; 120 min): 99.9 ± 0.1%
compound remaining, cerebrum ([6]; 180 min): 99.7 ± 0.1%
compound remaining, plasma ([6]; 15 min): 100 ± 0.1%
compound remaining, plasma ([6]; 30 min): 99.8 ± 0.1%
compound remaining, plasma ([6]; 60 min): 99.6 ± 0.3%
compound remaining, plasma ([6]; 120 min): 99.8 ± 0.2%
compound remaining, plasma ([6]; 180 min): 99.8 ± 0.1%
Ki (human TRH-R): 702 nM
inhibition at 300 μM (CYP2C8): ~20%
plasma TSH level (plasma TSH level; p.o. 0.1 mg/kg, at 0.5 h): 46.8 ng/mL
plasma TSH level (plasma TSH level; p.o. 1 mg/kg, at 0.5 h): 80.4 ng/mL
plasma TSH level (plasma TSH level; p.o. 0.1 and 1 mg/kg, at 24 h): recovered to vehicle levels
